Experimental data: ChEMBL document CHEMBL5696442, “Discovery of type II inhibitors of TGFβ-activated kinase 1 (TAK1) and mitogen-activated protein kinase kinase kinase kinase 2 (MAP4K2)” (J Med Chem, 2015)
Activity calls are given as the source filed them. No cut-off for these calls is given here.

Columns and labels:
MEF [1] = test: Inhibition of TGF-beta induced SMAD2 phosphorylation level in TAK1 deficient mouse MEF cells at low concentration incubated for 1 hr followed by TGF-beta stimulation by Western blot analysis; type: functional, cell-based
Method in brief: (§1)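 TAK1-null MEFs grown in DMEM with 10% FBS, 2 mM L-glutamine and penicillin/streptomycin at 37 °C under 5% CO2. Inhibitors added 1 h before TGFβ (50 pM, 45 min). Cells lysed in ice-cold buffer with phosphatase and protease inhibitors, extracts cleared at 16000g, then p38 and SMAD2 phosphorylation assessed by Western blot.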

MEF [2] = test: Inhibition of TGF-beta induced p38 MAPK phosphorylation level in TAK1 deficient mouse MEF cells at low concentration incubated for 1 hr followed by TGF-beta stimulation by Western blot analysis; type: functional, cell-based; method in brief: as §1
MEF [3] = test: Inhibition of TGFbeta induced SMAD2 phosphorylation level in TAK1 deficient mouse MEF cells at low concentration incubated for 1 hr followed by TGFbeta stimulation by Western blot analysis
MEF [4] = test: Inhibition of IL-1 induced p38 MAPK phosphorylation level in TAK1 deficient mouse MEF cells at low concentration incubated for 1 hr followed by IL-1 stimulation by Western blot analysis; type: functional, cell-based
Method in brief: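 WT and TAK1-null MEFs were grown in DMEM with 10% FBS, then held in 0.1% FBS for 16 h. Cells were pretreated with inhibitor for 1 h, then stimulated with mouse IL-1α (5 ng/mL, 10 min). Cells were lysed in ice-cold buffer, and extracts were cleared at 16000g and analysed by Western blot.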

[5] = biological target: T1, Tyrosine-protein kinase Fes/Fps (Homo sapiens, UniProt P07332); test: Inhibition of FES (unknown origin) by KiNativ Profiling analysis
[6] = biological target: T1, Tyrosine-protein kinase Fes/Fps; test: Inhibition of FES Lys1 labeling site in human Huh-7 cell lysate at 1 uM by KiNativ Profiling analysis relative to control; type: subcellular
[7] = biological target: T2, Mitogen-activated protein kinase kinase kinase kinase 2 (Homo sapiens) (UniProt Q12851); test: Inhibition of MAP4K2 Lys1 labeling site in human A-375 cells at 0.5 uM by KiNativ Profiling analysis relative to control; type: cell-based
T2 sequence (whole entry): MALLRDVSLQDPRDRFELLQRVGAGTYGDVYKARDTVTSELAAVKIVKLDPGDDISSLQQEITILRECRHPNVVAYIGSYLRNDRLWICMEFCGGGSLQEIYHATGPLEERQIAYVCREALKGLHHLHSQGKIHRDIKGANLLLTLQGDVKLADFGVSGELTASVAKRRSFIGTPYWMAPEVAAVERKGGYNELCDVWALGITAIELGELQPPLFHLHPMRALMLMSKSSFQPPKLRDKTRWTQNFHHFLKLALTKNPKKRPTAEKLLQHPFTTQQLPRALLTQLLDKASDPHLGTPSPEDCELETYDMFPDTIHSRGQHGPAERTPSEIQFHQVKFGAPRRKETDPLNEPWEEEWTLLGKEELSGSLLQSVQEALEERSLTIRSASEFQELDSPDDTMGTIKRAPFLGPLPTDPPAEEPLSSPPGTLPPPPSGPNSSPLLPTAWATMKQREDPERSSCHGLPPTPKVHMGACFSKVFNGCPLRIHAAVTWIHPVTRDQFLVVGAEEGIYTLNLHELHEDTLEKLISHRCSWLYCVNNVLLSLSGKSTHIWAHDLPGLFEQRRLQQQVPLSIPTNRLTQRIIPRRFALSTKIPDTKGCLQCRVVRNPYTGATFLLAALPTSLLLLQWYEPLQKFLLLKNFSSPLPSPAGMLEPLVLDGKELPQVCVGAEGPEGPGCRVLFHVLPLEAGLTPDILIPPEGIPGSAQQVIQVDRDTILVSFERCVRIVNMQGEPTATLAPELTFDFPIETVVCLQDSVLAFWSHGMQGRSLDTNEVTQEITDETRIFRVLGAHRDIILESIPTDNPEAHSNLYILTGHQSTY

[8] = biological target: T3, Tyrosine-protein kinase ABL1 (Homo sapiens, UniProt P00519); test: Inhibition of ABL ACT labeling site in human Huh-7 cell lysate at 1 uM by KiNativ Profiling analysis relative to control; type: subcellular
[9] = biological target: T4, Mitogen-activated protein kinase 14 (Homo sapiens, UniProt Q16539); test: Inhibition of p38 alpha (unknown origin) by KiNativ Profiling analysis
[10] = biological target: T3, Tyrosine-protein kinase ABL1; test: Inhibition of ABL Lys1 labeling site in human Huh-7 cell lysate at 1 uM by KiNativ Profiling analysis relative to control; type: subcellular
[11] = biological target: T5, Tyrosine-protein kinase Fer (Homo sapiens, UniProt P16591); test: Inhibition of FER (unknown origin) ACT labeling site by KiNativ Profiling analysis
Target sequence in this assay (P16591 whole entry): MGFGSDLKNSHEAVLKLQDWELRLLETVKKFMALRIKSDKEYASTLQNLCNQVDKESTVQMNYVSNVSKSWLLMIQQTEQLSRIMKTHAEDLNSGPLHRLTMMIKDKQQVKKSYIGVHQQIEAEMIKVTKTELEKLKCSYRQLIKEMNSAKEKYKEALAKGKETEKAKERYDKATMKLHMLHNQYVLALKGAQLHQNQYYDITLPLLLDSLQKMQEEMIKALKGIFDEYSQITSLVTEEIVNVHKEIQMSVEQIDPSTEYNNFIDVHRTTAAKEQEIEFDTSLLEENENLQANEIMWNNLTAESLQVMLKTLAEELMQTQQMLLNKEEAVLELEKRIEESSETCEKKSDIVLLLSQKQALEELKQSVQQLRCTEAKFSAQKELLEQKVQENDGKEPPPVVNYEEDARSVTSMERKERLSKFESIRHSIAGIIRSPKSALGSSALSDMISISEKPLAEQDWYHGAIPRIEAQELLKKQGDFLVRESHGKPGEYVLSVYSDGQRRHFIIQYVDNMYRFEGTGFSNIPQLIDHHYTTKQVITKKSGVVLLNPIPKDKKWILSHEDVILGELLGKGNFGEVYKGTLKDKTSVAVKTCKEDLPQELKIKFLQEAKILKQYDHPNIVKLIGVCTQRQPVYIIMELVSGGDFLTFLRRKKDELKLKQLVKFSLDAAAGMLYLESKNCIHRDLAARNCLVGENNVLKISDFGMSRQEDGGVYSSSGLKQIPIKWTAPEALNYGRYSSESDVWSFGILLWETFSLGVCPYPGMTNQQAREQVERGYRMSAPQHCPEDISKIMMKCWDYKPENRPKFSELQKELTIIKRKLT

[12] = biological target: T4, Mitogen-activated protein kinase 14; test: Inhibition of p38 alpha in human Huh-7 cell lysate at 1 uM by KiNativ Profiling analysis relative to control; type: subcellular
[13] = biological target: T6, Mitogen-activated protein kinase kinase kinase 7 (Homo sapiens) (UniProt O43318); test: Inhibition of TAK1 Lys2 labeling site in human A-375 cells at 0.5 uM by KiNativ Profiling analysis relative to control; type: cell-based
T6 sequence (whole entry): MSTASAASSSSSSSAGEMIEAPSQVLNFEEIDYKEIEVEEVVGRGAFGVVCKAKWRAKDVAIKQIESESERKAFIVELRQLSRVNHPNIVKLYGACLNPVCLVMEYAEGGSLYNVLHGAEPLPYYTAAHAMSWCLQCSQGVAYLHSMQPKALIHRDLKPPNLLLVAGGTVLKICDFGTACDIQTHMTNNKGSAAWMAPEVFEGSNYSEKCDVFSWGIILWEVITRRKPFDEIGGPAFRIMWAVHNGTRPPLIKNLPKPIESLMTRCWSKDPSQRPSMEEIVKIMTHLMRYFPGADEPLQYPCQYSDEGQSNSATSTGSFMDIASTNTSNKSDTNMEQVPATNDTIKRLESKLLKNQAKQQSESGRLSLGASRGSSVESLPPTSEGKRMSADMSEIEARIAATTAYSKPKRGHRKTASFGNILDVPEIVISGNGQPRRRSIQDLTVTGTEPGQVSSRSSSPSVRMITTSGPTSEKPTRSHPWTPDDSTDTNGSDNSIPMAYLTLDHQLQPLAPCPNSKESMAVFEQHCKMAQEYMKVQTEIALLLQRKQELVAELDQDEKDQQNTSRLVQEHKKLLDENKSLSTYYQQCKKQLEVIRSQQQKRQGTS

BaF3 [14] = test: Antiproliferative activity against parental mouse BaF3 cells assessed reduction in cell viability measured after 48 hrs by Celltiter-glo assay; type: functional, cell-based; settings: BaF3, 48 h
BaF3 [15] = test: Antiproliferative activity against parental mouse BaF3 cells harbouring Bcr/Abl assessed reduction in cell viability measured after 48 hrs by Celltiter-glo assay; type: functional, cell-based; settings: BaF3, 48 h
Method in brief: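 Cells were grown with serial dilutions of compound for 48 h, and viability was read by CellTiter-Glo. IC50 was derived from the dose–response curve. Parental Ba/F3 cells were grown in the presence of interleukin 3. The BCR-ABL line is BCR-ABL-dependent Ba/F3.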

[16] = biological target: T5, Tyrosine-protein kinase Fer; test: Inhibition of FER Lys1 labeling site in human Huh-7 cell lysate at 1 uM by KiNativ Profiling analysis relative to control; type: subcellular
Target sequence in this assay (P16591 whole entry, looked up): as the sequence (P16591 whole entry) above

[17] = biological target: T7, Mitogen-activated protein kinase kinase kinase kinase 2 (Homo sapiens, UniProt Q12851); test: Inhibition of MAP4K2 (unknown origin) Lys1 labeling site by KiNativ Profiling analysis
T7 sequence (Q12851 whole entry): T2 sequence (whole entry)

[18] = biological target: T8, Mitogen-activated protein kinase kinase kinase 7 (Homo sapiens, UniProt O43318); test: Inhibition of TAK1 (unknown origin) Lys2 labeling site by KiNativ Profiling analysis
T8 sequence (O43318 whole entry): T6 sequence (whole entry)

T1 sequence (P07332 whole entry): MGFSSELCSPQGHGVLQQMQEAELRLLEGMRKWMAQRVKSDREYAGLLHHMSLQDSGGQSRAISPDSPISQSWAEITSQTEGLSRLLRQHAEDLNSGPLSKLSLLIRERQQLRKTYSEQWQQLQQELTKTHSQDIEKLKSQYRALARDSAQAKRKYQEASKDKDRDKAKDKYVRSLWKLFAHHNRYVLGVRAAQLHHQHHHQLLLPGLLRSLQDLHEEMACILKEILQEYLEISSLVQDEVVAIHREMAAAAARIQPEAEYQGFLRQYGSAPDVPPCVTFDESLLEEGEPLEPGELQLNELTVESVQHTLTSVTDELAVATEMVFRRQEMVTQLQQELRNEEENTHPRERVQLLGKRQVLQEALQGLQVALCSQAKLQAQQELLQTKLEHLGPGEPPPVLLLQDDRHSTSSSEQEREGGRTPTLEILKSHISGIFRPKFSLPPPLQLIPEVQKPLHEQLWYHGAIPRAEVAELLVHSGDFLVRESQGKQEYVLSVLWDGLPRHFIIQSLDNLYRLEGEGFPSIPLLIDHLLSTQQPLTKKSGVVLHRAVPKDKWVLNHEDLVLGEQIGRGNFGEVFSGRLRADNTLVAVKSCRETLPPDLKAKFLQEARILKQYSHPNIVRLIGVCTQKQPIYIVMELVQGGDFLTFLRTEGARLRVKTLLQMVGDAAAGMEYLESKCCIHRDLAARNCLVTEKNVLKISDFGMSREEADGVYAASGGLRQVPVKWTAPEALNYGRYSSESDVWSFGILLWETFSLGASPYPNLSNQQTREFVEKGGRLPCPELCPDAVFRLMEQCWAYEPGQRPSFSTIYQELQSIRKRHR
T3 sequence (P00519 whole entry): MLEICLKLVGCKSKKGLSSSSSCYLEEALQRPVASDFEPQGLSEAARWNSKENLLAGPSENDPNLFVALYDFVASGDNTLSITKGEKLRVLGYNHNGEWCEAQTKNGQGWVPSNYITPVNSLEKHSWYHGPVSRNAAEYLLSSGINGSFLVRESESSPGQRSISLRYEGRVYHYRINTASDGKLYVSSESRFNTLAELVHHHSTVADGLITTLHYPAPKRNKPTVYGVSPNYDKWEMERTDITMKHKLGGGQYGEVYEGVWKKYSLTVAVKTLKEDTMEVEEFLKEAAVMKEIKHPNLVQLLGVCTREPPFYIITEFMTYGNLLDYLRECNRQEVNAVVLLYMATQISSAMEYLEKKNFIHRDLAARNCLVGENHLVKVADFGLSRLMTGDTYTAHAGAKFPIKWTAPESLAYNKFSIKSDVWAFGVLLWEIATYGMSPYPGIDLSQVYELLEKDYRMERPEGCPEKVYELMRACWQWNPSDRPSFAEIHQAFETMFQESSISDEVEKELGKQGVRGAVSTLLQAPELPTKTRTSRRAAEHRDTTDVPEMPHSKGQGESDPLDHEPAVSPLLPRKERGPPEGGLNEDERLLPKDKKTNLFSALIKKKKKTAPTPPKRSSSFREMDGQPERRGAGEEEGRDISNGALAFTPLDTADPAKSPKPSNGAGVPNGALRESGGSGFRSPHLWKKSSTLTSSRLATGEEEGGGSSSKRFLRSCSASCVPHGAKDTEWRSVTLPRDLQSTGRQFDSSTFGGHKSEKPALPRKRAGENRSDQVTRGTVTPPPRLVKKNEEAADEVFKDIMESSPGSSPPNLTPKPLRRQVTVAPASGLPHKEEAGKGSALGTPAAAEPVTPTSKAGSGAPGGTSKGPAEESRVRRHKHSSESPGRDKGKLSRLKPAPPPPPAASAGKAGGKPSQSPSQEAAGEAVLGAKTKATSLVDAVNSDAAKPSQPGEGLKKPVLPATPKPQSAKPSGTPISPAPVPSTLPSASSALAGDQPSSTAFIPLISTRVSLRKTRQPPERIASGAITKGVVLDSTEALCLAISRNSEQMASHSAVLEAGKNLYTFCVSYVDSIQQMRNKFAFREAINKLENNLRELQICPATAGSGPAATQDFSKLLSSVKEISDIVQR
T4 sequence (Q16539 whole entry): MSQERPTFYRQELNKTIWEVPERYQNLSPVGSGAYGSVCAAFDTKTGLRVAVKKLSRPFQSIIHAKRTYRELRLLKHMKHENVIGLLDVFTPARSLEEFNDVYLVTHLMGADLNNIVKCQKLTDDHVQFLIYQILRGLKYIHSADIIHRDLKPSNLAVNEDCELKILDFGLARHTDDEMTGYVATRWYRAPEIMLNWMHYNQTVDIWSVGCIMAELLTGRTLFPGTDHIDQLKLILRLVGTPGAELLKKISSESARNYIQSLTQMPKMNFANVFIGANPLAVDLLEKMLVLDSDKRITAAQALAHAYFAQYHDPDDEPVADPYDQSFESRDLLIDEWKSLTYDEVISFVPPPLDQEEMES

COc1cc(O)c2c(c1)/C=C/C[C@H](O)[C@H](O)C(=O)/C=C\C[C@H](C)OC2=O
inhibition (MEF [1]): Active | inhibition (MEF [2]): Active | inhibition (MEF [3]): Active | inhibition (MEF [4]): Active

CCN1CCN(Cc2ccc(NC(=O)c3ccc(C)c(Oc4cc(NC)ncn4)c3)cc2C(F)(F)F)CC1
IC50 [5]: 252 nM | inhibition [6]: 78.5% | inhibition [7]: 91.3% | inhibition [8]: 74.1% | IC50 [9]: 250 nM | inhibition [10]: 58.4% | IC50 [11]: 577 nM | inhibition [12]: 98.6% | inhibition [13]: 78.5% | IC50 (BaF3 [14]): > 10000 nM | IC50 (BaF3 [15]): 46 nM | inhibition [16]: 75.8%

CCN1CCN(Cc2ccc(NC(=O)c3ccc(C)c(Oc4ncnc5cc(OC)c(OC)cc45)c3)cc2C(F)(F)F)CC1
IC50 [17]: 30.5 nM | IC50 [5]: 50.8 nM | inhibition [6]: 94.7% | inhibition [7]: 93.2% | inhibition [8]: 80.6% | IC50 [18]: 129 nM | inhibition [10]: 78.8% | IC50 [11]: 36.1 nM | inhibition [13]: 83.7% | IC50 (BaF3 [14]): > 10000 nM | IC50 (BaF3 [15]): 92 nM | inhibition [16]: 92.9%
